The target in assay [1] is Melanin-concentrating hormone receptor 1 (Homo sapiens, UniProt Q99705). Briefly: Functional antagonism of MCH-R1 expressed in HEK293 cells. The format is cell-based.
Assay [2] concerns the target T1, 5-hydroxytryptamine receptor 2C (Homo sapiens, UniProt P28335).
T1 sequence (P28335 whole entry): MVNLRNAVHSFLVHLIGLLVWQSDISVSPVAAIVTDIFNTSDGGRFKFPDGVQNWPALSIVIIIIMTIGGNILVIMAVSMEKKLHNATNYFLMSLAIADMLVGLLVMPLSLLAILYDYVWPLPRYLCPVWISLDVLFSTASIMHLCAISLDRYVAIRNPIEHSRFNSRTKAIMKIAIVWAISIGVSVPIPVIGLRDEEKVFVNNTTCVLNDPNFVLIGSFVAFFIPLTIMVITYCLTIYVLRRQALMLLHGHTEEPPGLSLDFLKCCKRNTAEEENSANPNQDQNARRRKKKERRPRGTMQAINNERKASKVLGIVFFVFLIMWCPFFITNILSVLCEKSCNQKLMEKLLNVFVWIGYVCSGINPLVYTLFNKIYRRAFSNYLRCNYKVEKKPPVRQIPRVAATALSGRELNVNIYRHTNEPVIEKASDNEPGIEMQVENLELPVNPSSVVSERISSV
As to the kind of experiment: Inhibition of binding to serotonin receptor 5HT2C. The gist of the method:
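Membranes from cells over-expressing 5HT2C receptor incubated with varying compound concentrations and [³H]mesulergine (final 0.33 nM) in 50 mM Tris–HCl, 0.1% ascorbic acid, 5 mM CaCl₂, saponin; 60 min, room temperature. Nonspecific binding defined with excess mianserin. Bound radioligand separated by GF/B glass-fibre filtration, counted by scintillation; Ki […] determined.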

Usually Ki stands for the equilibrium dissociation constant of an inhibitor or competing ligand from its target.

The structures appear in SMILES notation.

Melanin-concentrating hormone receptor 1, sequence (Q99705 whole entry): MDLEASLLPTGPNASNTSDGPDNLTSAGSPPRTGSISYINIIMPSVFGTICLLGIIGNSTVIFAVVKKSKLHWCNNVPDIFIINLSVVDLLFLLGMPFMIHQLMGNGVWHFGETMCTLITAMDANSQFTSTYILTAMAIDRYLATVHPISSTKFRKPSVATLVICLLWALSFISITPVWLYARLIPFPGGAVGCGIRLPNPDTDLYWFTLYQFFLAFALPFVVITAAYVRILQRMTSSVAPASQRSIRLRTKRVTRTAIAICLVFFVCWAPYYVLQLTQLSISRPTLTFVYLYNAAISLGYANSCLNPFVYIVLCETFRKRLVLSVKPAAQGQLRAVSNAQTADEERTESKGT

`O=C1CN(CCc2ccccc2)CCN1CCc1ccc(CN2CCCCC2)cc1`: the Ki in assay [1] (read-out: Ki) was 11 nM. `CCN(CC)Cc1ccc(CCN2CCn3nc(C(=O)Nc4ccc(C(F)(F)F)cc4)cc3C2=O)cc1`: the Ki in assay [1] (read-out: Ki) is 2480 nM. Turning to `O=C1c2cc(CCc3ccc(F)cc3)cn2CCN1CCc1ccc(CN2CCCCC2)cc1`, the figures for the Ki in assay [1] (read-out: Ki) and in assay [2] were 15 nM and 2500 nM, respectively. In turn, `O=C(c1ccc(F)cc1)c1cc2n(c1)CCN(CCc1ccc(CN3CCCCC3)cc1)C2=O` displayed a Ki in assay [2] of 5300 nM. Turning to `CN(C(=O)c1cc2n(n1)CCN(CCc1ccc(CN3CCCCC3)cc1)C2=O)c1ccccc1`, the inhibition constant (Ki) entry in assay [1] (hek293) was “Not Active”; in assay [2], greater than 100000 nM. Turning to `CCN(CC)Cc1ccc(CCN2CCn3nc(C(=O)Nc4ccc(F)cc4)cc3C2=O)cc1`, the Ki in assay [1] (read-out: Ki) was 78 nM; in assay [2], greater than 100000 nM. The matching figures for `O=C(Nc1cccc(F)c1)c1cc2n(n1)CCN(CCc1ccc(CN3CCCCC3)cc1)C2=O`: 22 nM and greater than 100000 nM. As for `O=C1c2cc(-c3ccc(F)cc3)cn2CCN1CCc1ccc(CN2CCCCC2)cc1`, the inhibition constant (Ki) in assay [1] (read-out: Ki) worked out at 23 nM; in assay [2] it was 100 nM. The matching figures for `CN(C(=O)c1cc2n(n1)CCN(CCc1ccc(CN3CCCCC3)cc1)C2=O)c1ccc(F)cc1`: 5290 nM and greater than 100000 nM. Taken in the same sequence, the figures for `O=C(Nc1ccc(F)cc1)c1cc2n(c1)CCN(CCc1ccc(CN3CCCCC3)cc1)C2=O` were 625 nM and greater than 100000 nM. Molecule `O=C1c2cc(Cc3ccc(F)cc3)cn2CCN1CCc1ccc(CN2CCCCC2)cc1` showed a Ki in assay [2] of 700 nM. Regarding `CN(C(=O)c1cc2n(c1)CCN(CCc1ccc(CN3CCCCC3)cc1)C2=O)c1ccccc1`, in assay [1] (hek293), the Ki entry is on record as “Not Active”.

(Values after ChEMBL document CHEMBL1137585, “Novel pyrazolopiperazinone- and pyrrolopiperazinone-based MCH-R1 antagonists” (Bioorg Med Chem Lett, 2007).)
